Read-outs that look alike come from different tables or passages of the source.
Legend:
intracellular L.infantum = format: cell-based, Leishmania infantum; conditions: for IC50: read-out: Intracellular amastigotes IC50
Method in brief: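 THP-1 cells were differentiated with 1 μM retinoic acid for 72 h, then infected overnight at 1:4 cell:parasite. Infected cells were purified on Histopaque 1077 (1300g, 20 min) and exposed 24 h (37 °C, 5% CO2) to serial dilutions. Infection was scored by counting % infected cells in Giemsa-stained cytospins. For combinations, peptaibol was held at 5 or 2 μM while alkylphosphocholine was varied (15–0.2 or 25–0.2 μM). CI came from linear isoboles; SI = CC50/intracellular IC50.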

[1] = tested on: L. infantum promastigotes; experiment: antileishmanial activity in promastigote cultures; format: cell-based, Leishmania infantum; conditions: 24 h, read-out: Promastigotes IC50
Method in brief: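 The L. infantum field strain came from an infected dog spleen and was grown at 26 °C in RPMI with 10% heat-inactivated FBS and 2% penicillin/streptomycin. Promastigotes at 10^6/ml were incubated with serial dilutions of test compound for 24 h at 26 °C. Cells were then resuspended in PBS, stained with 12 μM propidium iodide and analysed by flow cytometry. IC50 is the concentration killing 50% of parasites.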

[2] = cytotoxicity in THP-1 monocytes; format: cell-based, human; conditions: human, THP-1 monocytes
Method in brief: (§1)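 THP-1 monocytes, maintained at 37 °C and 5% CO2 in RPMI with FBS and antibiotics, were seeded at 10^6/ml. They were incubated 24 h with serial dilutions of test compounds or combinations, resuspended in PBS, stained with 12 μM propidium iodide and counted by flow cytometry. CC50 is the concentration giving 50% of maximum cytotoxicity. Single-point combination tests used the alkylphosphocholine at 15 or 25 μM with peptaibol at 5 or 2 μM.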

THP-1 monocytes = experiment: cytotoxicity in THP-1 monocytes; format: cell-based, human; conditions: for CC50: read-out: Cytotoxicity CC50, THP-1 monocytes
Method in brief: as §1

[3] = hemolytic potential on red blood cells; format: cell-based, human; conditions: human, red blood cells from EDTA-preserved peripheral blood
Method in brief: (§2)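 EDTA-anticoagulated blood from healthy volunteers was spun at 900 g for 10 min and the red cells washed three times in PBS. Cells were mixed 1:1 (v/v) with serial dilutions of test compound prepared in PBS, incubated 1 h at 37 °C, and centrifuged. Supernatant absorbance was read at 550 nm, with water-lysed cells as 100% hemolysis. HC50 was derived as for IC50. Combinations used the alkylphosphocholine at 15 or 25 μM plus peptaibol at 5 or 2 μM.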

human RBCs = experiment: hemolytic potential on red blood cells; format: cell-based; conditions: for Hemolysis HC50 / HC50 fold higher than that of HePC: human RBCs; for Hemolysis HC50: 1 h, 37 °C, 50% of maximum hemolysis with water; for % hemolysis: at 100 μM of each compound
Method in brief: as §2

[4] = tested on: L. infantum promastigotes; experiment: ROS production in promastigotes; format: cell-based, Leishmania infantum; conditions: compounds at IC50; 1 h, 3 h, 6 h
[5] = tested on: L. infantum promastigotes; experiment: mitochondrial membrane polarization in promastigotes; format: cell-based, Leishmania infantum; conditions: for ΔΨm dissipation: at 6 h, relative to control, compound alone
Method in brief: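 Promastigotes (5 × 10^5/ml) were treated with test compounds or combinations at their IC50 values for 1, 3 or 6 h, then stained with 0.1 μM MitoTracker Red CMXRos for 30 min. Flow cytometry (488 nm laser, ≥10^4 cells, debris and autofluorescence excluded) scored the % of cells fluorescing above 10^2 (log scale) at 630 nm, relative to untreated control. Data came from at least 3 experiments.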

[6] = tested on: L. infantum promastigotes; experiment: viability of promastigotes at early stages of treatment; format: cell-based, Leishmania infantum; conditions: 6 h, compound at IC50
Method in brief: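 Promastigotes (5 × 10^5/ml) were incubated 6 h with test compounds or combinations at their IC50 values. Propidium iodide was added at 12 μM and samples were run immediately by flow cytometry (≥10^4 cells). The value is % PI-stained promastigotes relative to control, mean ± SEM of at least 3 experiments.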

[7] = tested on: L. infantum promastigotes; experiment: morphological changes in promastigotes; format: cell-based, Leishmania infantum; conditions: 6 h, 26 °C, at IC50; scanning electron microscopy
[8] = in humans; cited from earlier work
trypanosomiasis = conditions: mouse model; ref Kumar et al., 1991; cited from earlier work
[9] = single compound, intracellular amastigote in THP-1 monocytes, 24 h

Molecule | Hemolysis HC50 (human RBCs) | ROS production in promastigotes [4] | morphological alterations of promastigotes [7] | IC50 (intracellular L.infantum; [9]) | IC50 ([1]; 26 °C) | CC50 (THP-1 monocytes; 24 h) | % hemolysis (human RBCs) | HC50 fold higher than that of HePC (human RBCs) | ΔΨm dissipation [5] | also measured
CCCCCCCCCCCCCCCCOP(=O)([O-])OCC[N+](C)(C)C [HePC, hexadecylphosphocholine, reference compound] | 38.3 ± 2.8 µM | low levels of ROS | did not seem to affect noticeably the morphology |  |  |  |  |  |  | IC50 (intracellular L.infantum; Leishmania infantum, THP-1, 24 h): 1.8 ± 0.5 µM; Selectivity Index (SI), CC50/IC50 against the intracellular form (intracellular L.infantum; THP-1 CC50 / intracellular amastigote IC50): 15.8; IC50 ([1]; Leishmania infantum): 8.2 ± 0.7 µM; CC50 at 24 h [2]: 28.6 ± 2.5 µM; % PI-stained THP-1 cells (THP-1 monocytes; 15 μM HePC or 25 μM TC52, alone or combined with 5 μM AAM or 2 μM SZ, 24 h): 27.6%; hemolysis at 1 h, 100 µM [3]: 96.1%; mitochondrial transmembrane potential (MitoTracker retention) ([5]; compounds at IC50, 1 h, 3 h, 6 h): significantly induce accumulation of MitoTracker above the control levels; PI-stained promastigotes [6]: 5.5%; half-life [8]: 100 to 200 h
antiamoebin [AAM] | 94.6 ± 2.6 µM | moderate levels of ROS | caused damage to the plasma membrane and altered flagellar morphology | 7.5 ± 0.2 µM | 8.7 ± 0.1 µM | 40.3 ± 3.2 µM | 52.9% | 2.5 fold | 75% | fold less cytotoxic than HePC (THP-1 monocytes; THP-1 CC50 ratio): 1.4 fold; fold less cytotoxic than SZ (THP-1 monocytes; THP-1 CC50 ratio): about 1.8 fold; trypanocidal activity (trypanosomiasis): exhibits trypanocidal activity
suzukacillin A [SZ] | 66.9 ± 2.2 µM | moderate levels of ROS |  | 7.6 ± 1.2 µM | 8.2 ± 0.1 µM | 22.5 ± 3.2 µM | 96.6% | 1.7 fold | 30% | 
